Results as given in ChEMBL document CHEMBL1157789, “Design, synthesis and SAR of phenylamino-substituted 5,11-dihydro-dibenzo[a,d]cyclohepten-10-ones and 11H-dibenzo[b,f]oxepin-10-ones as p38 MAP kinase inhibitors” (Bioorg Med Chem Lett, 2010).
The source made the active and inactive calls. The rule behind the calls is not given here.

Key:
[1] = Inhibition of p38 assessed as rate of ATF-2 phosphorylation at 10 uM by immunosorbent non-radioactive enzyme assay
How it was run: (§1)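 p38α MAP kinase ELISA-type (immunosorbent, non-radioactive) assay. Enzyme was incubated with ATP at 100 µM, ATF-2 as substrate, and test compound at 10^-5 to 10^-8 M. Activity was read as the rate of ATF-2 phosphorylation. SB203580 served as the reference inhibitor.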

[2] = biological target: Serine/threonine-protein kinase PLK1 (Homo sapiens) (UniProt P53350); test: Inhibition of PLK1 at 10 uM
[3] = biological target: Hepatocyte growth factor receptor (Homo sapiens) (UniProt P08581); test: Inhibition of MET at 10 uM
Sequence of Hepatocyte growth factor receptor (Homo sapiens) (P08581 whole entry): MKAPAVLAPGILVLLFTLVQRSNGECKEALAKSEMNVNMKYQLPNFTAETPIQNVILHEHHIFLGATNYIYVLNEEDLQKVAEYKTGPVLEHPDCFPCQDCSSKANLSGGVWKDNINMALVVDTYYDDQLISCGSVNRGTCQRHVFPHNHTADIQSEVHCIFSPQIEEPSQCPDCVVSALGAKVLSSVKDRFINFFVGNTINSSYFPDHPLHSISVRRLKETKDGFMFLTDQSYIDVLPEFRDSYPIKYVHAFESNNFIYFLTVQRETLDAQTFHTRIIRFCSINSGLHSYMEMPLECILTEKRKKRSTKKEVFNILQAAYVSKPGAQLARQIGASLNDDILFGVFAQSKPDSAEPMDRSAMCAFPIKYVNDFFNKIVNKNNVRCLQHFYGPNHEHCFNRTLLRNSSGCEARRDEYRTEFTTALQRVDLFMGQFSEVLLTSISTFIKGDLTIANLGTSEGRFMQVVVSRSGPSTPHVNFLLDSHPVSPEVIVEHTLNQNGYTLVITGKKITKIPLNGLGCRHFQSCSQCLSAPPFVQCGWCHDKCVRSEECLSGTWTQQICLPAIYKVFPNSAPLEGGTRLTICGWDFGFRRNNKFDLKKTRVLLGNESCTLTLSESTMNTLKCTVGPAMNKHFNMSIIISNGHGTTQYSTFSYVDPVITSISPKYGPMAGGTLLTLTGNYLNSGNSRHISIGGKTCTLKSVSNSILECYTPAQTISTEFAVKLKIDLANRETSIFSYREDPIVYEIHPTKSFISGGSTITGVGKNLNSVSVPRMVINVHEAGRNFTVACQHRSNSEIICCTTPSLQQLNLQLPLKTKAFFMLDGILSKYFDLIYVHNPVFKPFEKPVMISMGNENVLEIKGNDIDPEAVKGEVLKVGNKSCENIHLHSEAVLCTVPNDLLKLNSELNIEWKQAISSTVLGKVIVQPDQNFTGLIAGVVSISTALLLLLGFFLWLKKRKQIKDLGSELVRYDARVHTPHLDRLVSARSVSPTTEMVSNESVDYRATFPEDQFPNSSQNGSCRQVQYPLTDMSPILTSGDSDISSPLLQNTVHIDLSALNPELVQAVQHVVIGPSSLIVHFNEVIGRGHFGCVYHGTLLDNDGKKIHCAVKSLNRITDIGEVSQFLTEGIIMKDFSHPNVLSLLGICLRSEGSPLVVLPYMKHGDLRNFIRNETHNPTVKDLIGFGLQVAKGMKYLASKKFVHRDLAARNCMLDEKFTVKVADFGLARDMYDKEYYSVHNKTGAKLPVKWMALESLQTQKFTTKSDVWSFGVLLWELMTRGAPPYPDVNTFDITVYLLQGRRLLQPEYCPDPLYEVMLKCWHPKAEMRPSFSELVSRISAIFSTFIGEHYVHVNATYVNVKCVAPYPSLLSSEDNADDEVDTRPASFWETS

[4] = biological target: Serine/threonine-protein kinase N1 (Homo sapiens) (UniProt Q16512); test: Inhibition of PRK1 at 10 uM
[5] = biological target: Tyrosine-protein kinase receptor UFO (Homo sapiens) (UniProt P30530); test: Inhibition of AXL at 10 uM
[6] = biological target: Insulin receptor (Homo sapiens) (UniProt P06213); test: Inhibition of INSR at 10 uM
Sequence of Insulin receptor (Homo sapiens) (P06213 28-758 limits assumed): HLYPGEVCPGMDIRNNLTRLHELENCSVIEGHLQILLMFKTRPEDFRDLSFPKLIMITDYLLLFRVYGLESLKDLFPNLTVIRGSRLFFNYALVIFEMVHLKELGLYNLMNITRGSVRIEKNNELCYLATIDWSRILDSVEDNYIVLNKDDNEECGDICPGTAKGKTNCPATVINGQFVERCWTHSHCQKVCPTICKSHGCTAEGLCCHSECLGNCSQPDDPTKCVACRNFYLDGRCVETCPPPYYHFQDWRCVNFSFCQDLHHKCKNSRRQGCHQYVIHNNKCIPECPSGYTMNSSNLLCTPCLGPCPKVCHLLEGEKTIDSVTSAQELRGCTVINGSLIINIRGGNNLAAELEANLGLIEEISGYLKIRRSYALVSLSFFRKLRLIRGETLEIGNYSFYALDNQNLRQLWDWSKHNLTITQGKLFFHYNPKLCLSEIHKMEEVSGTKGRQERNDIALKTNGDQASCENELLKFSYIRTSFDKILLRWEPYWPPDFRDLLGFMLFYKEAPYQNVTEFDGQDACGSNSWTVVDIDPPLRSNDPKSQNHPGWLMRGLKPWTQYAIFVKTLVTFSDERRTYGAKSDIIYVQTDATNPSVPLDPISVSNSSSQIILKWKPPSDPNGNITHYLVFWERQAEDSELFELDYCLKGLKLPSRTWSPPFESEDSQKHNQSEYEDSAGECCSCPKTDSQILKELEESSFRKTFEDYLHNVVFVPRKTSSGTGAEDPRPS
Sequence of Insulin receptor (Homo sapiens) (P06213 763-1382 limits assumed): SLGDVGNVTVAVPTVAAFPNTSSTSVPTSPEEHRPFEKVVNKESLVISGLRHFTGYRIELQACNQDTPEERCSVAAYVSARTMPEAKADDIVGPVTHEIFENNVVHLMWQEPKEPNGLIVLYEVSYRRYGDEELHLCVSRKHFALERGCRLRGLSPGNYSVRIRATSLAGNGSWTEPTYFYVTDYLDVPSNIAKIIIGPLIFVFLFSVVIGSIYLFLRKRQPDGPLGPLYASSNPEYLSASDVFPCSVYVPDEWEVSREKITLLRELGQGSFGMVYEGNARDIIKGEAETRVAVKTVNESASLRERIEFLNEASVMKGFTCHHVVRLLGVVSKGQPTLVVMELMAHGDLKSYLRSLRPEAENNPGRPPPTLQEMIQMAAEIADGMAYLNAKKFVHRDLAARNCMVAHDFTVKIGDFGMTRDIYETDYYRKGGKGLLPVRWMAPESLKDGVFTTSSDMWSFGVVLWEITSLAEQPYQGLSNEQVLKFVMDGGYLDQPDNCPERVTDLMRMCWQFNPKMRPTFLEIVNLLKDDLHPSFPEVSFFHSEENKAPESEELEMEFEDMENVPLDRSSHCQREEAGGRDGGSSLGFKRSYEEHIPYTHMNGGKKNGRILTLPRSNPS

[7] = biological target: T1, NUAK family SNF1-like kinase 1 (Homo sapiens) (UniProt O60285); test: Inhibition of ARK5 at 10 uM
T1 sequence (whole entry): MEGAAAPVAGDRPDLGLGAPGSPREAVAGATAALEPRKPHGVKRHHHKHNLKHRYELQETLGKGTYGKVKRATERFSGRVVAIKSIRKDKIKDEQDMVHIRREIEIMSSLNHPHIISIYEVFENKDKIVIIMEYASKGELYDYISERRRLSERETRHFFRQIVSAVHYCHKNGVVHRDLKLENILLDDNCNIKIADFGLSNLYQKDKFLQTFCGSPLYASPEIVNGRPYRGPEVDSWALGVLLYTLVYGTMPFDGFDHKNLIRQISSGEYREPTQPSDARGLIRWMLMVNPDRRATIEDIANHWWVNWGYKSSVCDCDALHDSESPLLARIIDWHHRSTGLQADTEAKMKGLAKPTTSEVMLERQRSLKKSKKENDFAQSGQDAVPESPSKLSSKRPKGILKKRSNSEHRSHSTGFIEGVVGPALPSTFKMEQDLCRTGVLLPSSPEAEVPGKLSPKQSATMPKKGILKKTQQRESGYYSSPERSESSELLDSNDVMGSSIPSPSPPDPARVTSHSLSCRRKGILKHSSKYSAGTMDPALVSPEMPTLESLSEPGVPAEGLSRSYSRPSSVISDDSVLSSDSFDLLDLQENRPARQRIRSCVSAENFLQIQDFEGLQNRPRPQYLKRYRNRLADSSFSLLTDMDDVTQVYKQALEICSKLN

[8] = biological target: RAC-alpha serine/threonine-protein kinase (Homo sapiens) (UniProt P31749); test: Inhibition of AKT1 at 10 uM
Sequence of RAC-alpha serine/threonine-protein kinase (Homo sapiens) (P31749 whole entry): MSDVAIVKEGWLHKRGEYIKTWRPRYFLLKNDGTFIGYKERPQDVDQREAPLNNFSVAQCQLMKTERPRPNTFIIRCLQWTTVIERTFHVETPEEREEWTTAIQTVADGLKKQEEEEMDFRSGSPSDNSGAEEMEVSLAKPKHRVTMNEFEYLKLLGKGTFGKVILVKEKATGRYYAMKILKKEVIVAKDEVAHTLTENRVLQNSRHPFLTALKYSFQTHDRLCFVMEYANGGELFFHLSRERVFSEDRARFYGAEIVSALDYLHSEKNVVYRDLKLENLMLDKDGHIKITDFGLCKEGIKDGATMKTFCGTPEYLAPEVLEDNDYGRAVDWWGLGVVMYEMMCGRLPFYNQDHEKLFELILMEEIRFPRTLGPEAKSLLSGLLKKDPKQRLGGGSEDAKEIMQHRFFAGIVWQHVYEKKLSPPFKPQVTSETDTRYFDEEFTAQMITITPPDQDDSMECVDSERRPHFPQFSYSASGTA

[9] = biological target: Proto-oncogene tyrosine-protein kinase Src (Homo sapiens) (UniProt P12931); test: Inhibition of SRC at 10 uM
Sequence of Proto-oncogene tyrosine-protein kinase Src (Homo sapiens) (P12931 2-536 limits assumed): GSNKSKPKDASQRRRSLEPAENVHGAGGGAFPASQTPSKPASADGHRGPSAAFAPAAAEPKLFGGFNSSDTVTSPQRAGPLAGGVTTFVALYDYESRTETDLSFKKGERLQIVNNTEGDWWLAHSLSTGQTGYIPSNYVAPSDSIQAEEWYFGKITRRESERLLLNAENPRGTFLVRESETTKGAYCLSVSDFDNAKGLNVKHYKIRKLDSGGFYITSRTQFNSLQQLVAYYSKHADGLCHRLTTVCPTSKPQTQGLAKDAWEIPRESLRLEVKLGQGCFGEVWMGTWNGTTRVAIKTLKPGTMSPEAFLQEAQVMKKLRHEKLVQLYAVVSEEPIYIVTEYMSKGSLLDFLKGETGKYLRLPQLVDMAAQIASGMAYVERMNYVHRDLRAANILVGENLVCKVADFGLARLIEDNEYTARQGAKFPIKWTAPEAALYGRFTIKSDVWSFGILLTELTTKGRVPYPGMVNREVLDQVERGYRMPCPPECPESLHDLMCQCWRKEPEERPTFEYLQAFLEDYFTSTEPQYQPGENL

[10] = biological target: Aurora kinase B (Homo sapiens) (UniProt Q96GD4); test: Inhibition of Aurora B at 10 uM
Sequence of Aurora kinase B (Homo sapiens) (Q96GD4 whole entry): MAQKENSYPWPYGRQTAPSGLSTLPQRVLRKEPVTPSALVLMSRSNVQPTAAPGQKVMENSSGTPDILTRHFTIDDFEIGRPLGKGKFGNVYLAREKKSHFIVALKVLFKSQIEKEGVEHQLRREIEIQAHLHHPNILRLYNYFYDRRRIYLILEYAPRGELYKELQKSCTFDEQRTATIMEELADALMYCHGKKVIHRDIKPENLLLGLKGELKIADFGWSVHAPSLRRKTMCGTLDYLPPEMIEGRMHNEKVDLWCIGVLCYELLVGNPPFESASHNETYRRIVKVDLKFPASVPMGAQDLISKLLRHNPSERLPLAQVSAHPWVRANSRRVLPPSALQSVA

[11] = biological target: Focal adhesion kinase 1 (Homo sapiens) (UniProt Q05397); test: Inhibition of FAK at 10 uM
[12] = biological target: Vascular endothelial growth factor receptor 2 (Homo sapiens) (UniProt P35968); test: Inhibition of VGFR2 at 10 uM
[13] = biological target: Insulin-like growth factor 1 receptor (Homo sapiens) (UniProt P08069); test: Inhibition of IGF1R at 10 uM
[14] = test system: Serine/threonine-protein kinase B-raf (Homo sapiens), P15056 [V600E]; test: Inhibition of B-Raf V600E mutant at 10 uM
[15] = biological target: Casein kinase II subunit alpha (Homo sapiens) (UniProt P68400); test: Inhibition of CK2alpha1 at 10 uM
Sequence of Casein kinase II subunit alpha (Homo sapiens) (P68400 whole entry, looked up): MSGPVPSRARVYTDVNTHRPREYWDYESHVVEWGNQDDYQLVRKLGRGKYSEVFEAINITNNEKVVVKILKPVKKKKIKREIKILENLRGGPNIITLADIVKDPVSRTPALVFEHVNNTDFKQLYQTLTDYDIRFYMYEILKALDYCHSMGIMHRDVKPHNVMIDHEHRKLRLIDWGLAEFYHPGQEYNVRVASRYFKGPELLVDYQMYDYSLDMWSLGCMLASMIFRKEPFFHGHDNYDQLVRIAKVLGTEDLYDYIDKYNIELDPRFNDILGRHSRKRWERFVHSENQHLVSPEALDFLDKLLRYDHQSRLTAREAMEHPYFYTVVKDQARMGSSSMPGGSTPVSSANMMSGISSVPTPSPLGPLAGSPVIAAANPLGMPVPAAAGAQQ

[16] = biological target: T2, Serine/threonine-protein kinase PLK4 (Homo sapiens) (UniProt O00444); test: Inhibition of SAK at 10 uM
T2 sequence (whole entry): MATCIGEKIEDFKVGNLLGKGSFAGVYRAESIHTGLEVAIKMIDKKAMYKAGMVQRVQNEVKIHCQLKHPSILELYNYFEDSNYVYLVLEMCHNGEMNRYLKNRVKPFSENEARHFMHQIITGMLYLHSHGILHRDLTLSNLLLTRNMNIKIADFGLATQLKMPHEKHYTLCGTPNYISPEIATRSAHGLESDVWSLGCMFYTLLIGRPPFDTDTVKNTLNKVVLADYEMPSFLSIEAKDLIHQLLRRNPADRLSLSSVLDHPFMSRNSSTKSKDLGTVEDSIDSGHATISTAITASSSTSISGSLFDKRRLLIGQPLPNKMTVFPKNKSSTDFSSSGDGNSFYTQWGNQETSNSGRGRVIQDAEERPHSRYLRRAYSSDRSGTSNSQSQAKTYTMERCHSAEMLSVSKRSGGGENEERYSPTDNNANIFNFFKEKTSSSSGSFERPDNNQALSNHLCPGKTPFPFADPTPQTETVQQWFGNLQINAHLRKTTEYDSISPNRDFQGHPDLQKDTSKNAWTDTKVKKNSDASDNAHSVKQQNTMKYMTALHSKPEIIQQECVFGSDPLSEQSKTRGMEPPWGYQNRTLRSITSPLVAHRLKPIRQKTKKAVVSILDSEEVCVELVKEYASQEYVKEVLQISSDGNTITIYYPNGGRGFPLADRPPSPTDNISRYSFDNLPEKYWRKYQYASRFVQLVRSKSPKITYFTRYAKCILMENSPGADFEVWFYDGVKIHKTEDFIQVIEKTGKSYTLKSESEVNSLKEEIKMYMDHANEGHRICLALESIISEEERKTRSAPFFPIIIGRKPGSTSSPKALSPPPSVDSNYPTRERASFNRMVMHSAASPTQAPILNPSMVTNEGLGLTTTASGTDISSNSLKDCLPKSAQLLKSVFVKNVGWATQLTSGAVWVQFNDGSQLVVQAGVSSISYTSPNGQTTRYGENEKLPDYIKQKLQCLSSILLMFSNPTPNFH

[17] = biological target: BDNF/NT-3 growth factors receptor (Homo sapiens) (UniProt Q16620); test: Inhibition of TRKB at 10 uM
[18] = Inhibition of p38 assessed as rate of ATF-2 phosphorylation by immunosorbent non-radioactive enzyme assay; how it was run: as §1

Compound | inhibition [1] | inhibition [2] | inhibition [3] | inhibition [4] | inhibition [5] | inhibition [6] | inhibition [7] | inhibition [8] | inhibition [9] | inhibition [10] | inhibition [11] | inhibition [12] | inhibition [13] | inhibition [14] | inhibition [15] | inhibition [16] | inhibition [17] | IC50 [18]
O=C1Cc2ccccc2Oc2c(Nc3ccc(F)cc3F)cccc21 | 12% |  |  |  |  |  |  |  |  |  |  |  |  |  |  |  |  | 
O=C1Cc2ccccc2Cc2cc(NCc3ccccc3)ccc21 | 9% | inactive | inactive | inactive | inactive | inactive | inactive | inactive | inactive | inactive | inactive | inactive | inactive | inactive | inactive | inactive | inactive | 
Nc1ccccc1Nc1ccc2c(c1)C(=O)Cc1ccccc1O2 | 36% |  |  |  |  |  |  |  |  |  |  |  |  |  |  |  |  | 
Nc1ccc(Nc2ccc3c(c2)Cc2ccccc2CC3=O)cc1 | 15% | inactive | inactive | inactive | inactive | inactive | inactive | inactive | inactive | inactive | inactive | inactive | inactive | inactive | inactive | inactive | inactive | 
O=C1Cc2ccccc2Oc2ccc(Nc3ccccc3)cc21 | 25% |  |  |  |  |  |  |  |  |  |  |  |  |  |  |  |  | 
O=C1Cc2ccccc2Oc2c(Nc3ccccc3)cccc21 | 32% |  |  |  |  |  |  |  |  |  |  |  |  |  |  |  |  | 
O=C1Cc2cc(Nc3ccccc3)ccc2Cc2ccccc21 | 47% | inactive | inactive | inactive | inactive | inactive | inactive | inactive | inactive | inactive | inactive | inactive | inactive | inactive | inactive | inactive | inactive | 
Nc1ccccc1Nc1ccc2c(c1)Oc1ccccc1NC2=O |  | inactive | inactive | inactive | inactive | inactive | inactive | inactive | inactive | inactive | inactive | inactive | inactive | inactive | inactive | inactive | inactive | 2700 nM
Nc1ccccc1Nc1cccc2c1Oc1ccccc1CC2=O | 37% |  |  |  |  |  |  |  |  |  |  |  |  |  |  |  |  | 
O=C1Cc2ccccc2Cc2c(Nc3ccc(F)cc3F)cccc21 | 6% |  |  |  |  |  |  |  |  |  |  |  |  |  |  |  |  | 
Nc1cc(F)ccc1Nc1ccc2c(c1)CC(=O)c1ccccc1C2 |  | inactive | inactive | inactive | inactive | inactive | inactive | inactive | inactive | inactive | inactive | inactive | inactive | inactive | inactive | inactive | inactive | 980 nM
Nc1ccccc1Nc1ccc2c(c1)C(=O)Cc1ccccc1C2 |  | inactive | inactive | inactive | inactive | inactive | inactive | inactive | inactive | inactive | inactive | inactive | inactive | inactive | inactive | inactive | inactive | 4010 nM
O=C1Cc2ccccc2Cc2ccc(Nc3ccc(F)cc3F)cc21 | 44% |  |  |  |  |  |  |  |  |  |  |  |  |  |  |  |  | 
Nc1cc(F)ccc1Nc1ccc2c(c1)C(=O)Cc1ccccc1O2 | 46% |  |  |  |  |  |  |  |  |  |  |  |  |  |  |  |  | 
O=C1Cc2ccccc2Cc2c(Nc3ccccc3)cccc21 | 47% |  |  |  |  |  |  |  |  |  |  |  |  |  |  |  |  | 
O=C1Cc2ccccc2Cc2cc(-c3ccccc3)ccc21 | 43% | inactive | inactive | inactive | inactive | inactive | inactive | inactive | inactive | inactive | inactive | inactive | inactive | inactive | inactive | inactive | inactive | 
